Laboratory results published in ChEMBL document CHEMBL1129929, “Analogues of methotrexate in rheumatoid arthritis. 1. Effects of 10-deazaaminopterin analogues on type II collagen-induced arthritis in mice” (J Med Chem, 1997).
pIC50: −log10 of the molar value.

Tests used:
Mus musculus [1] = experiment: Incidence of disease(mouse type II collagen arthritis) was scored as the percentage of animals within each experimental group that exhibited joint or limb inflammation on day 23 at intraperitoneal dose of 18 mg/kg; type: functional
Outline: (§1)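 DBA/1 mice were immunized with bovine type II collagen (modified Courtenay method), with a collagen booster on day 21. Compounds were given ip starting 2 days before the first collagen challenge and every 2 days thereafter. Incidence was the percentage of animals per group with joint or limb inflammation, scored on days 23, 30, 37 and 44.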

Mus musculus [2] = experiment: Incidence of disease(mouse type II collagen arthritis) was scored as the percentage of animals within each experimental group that exhibited joint or limb inflammation on day 44 at intraperitoneal of dose 18 mg/kg; type: functional; outline: as §1
Mus musculus [3] = experiment: Incidence of disease(mouse type II collagen arthritis) was scored as the percentage of animals within each experimental group that exhibited joint or limb inflammation on day 37 at intraperitoneal of dose 12 mg/kg; type: functional; outline: as §1
Mus musculus [4] = experiment: Tested for antiinflammatory activity on mouse type II collagen arthritis as Paw swelling* of all animals in each group on day 23 at intraperitoneal dose of 18 mg/kg; type: functional
Outline: (§2)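 DBA/1 mice immunized with bovine type II collagen (Courtenay method, modified), antigen booster at day 21. Compounds given ip from 2 days before the first collagen challenge, then every 2 days. Hind paw dimensions (mm) measured for both limbs of all animals, expressed as mean ± SD. Eight mice per dose; untreated controls pooled from four experiments (48 animals).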

Mus musculus [5] = experiment: Incidence of disease(mouse type II collagen arthritis) was scored as the percentage of animals within each experimental group that exhibited joint or limb inflammation on day 30 at intraperitoneal of dose 12 mg/kg; type: functional; outline: as §1
Mus musculus [6] = experiment: Tested for antiinflammatory activity on mouse type II collagen arthritis as Paw swelling* of all animals in each group on day 30 at intraperitoneal dose of 18 mg/kg; type: functional; outline: as §2
Mus musculus [7] = experiment: Tested for antiinflammatory activity on mouse type II collagen arthritis as Paw swelling* of all animals in each group on day 37 at intraperitoneal dose of 12 mg/kg; type: functional; outline: as §2
Mus musculus [8] = experiment: Tested for antiinflammatory activity on mouse type II collagen arthritis as Paw swelling* of all animals in each group on day 30 at intraperitoneal dose of 12 mg/kg; type: functional; outline: as §2
Mus musculus [9] = experiment: Incidence of disease(mouse type II collagen arthritis) was scored as the percentage of animals within each experimental group that exhibited joint or limb inflammation on day 23 at intraperitoneal of dose 12 mg/kg; type: functional; outline: as §1
[10] = Concentration required to inhibit the growth of chang liver cells; type: functional; conditions: Homo sapiens
Mus musculus [11] = experiment: Incidence of disease(mouse type II collagen arthritis) was scored as the percentage of animals within each experimental group that exhibited joint or limb inflammation on day 37 at intraperitoneal of dose 18 mg/kg; type: functional; outline: as §1
Mus musculus [12] = experiment: Tested for antiinflammatory activity on mouse type II collagen arthritis as Paw swelling* of all animals in each group on day 44 at intraperitoneal dose of 18 mg/kg; type: functional; outline: as §2
Mus musculus [13] = experiment: Tested for antiinflammatory activity on mouse type II collagen arthritis as Paw swelling* of all animals in each group on day 44 at intraperitoneal dose of 12 mg/kg; type: functional; outline: as §2
Mus musculus [14] = experiment: Tested for antiinflammatory activity on mouse type II collagen arthritis as Paw swelling* of all animals in each group on day 37 at intraperitoneal dose of 18 mg/kg; type: functional; outline: as §2
Mus musculus [15] = experiment: Tested for antiinflammatory activity on mouse type II collagen arthritis as Paw swelling* of all animals in each group on day 23 at intraperitoneal dose of 12 mg/kg; type: functional; outline: as §2
Mus musculus [16] = experiment: Incidence of disease(mouse type II collagen arthritis) was scored as the percentage of animals within each experimental group that exhibited joint or limb inflammation on day 30 at intraperitoneal of dose 18 mg/kg; type: functional; outline: as §1
Mus musculus [17] = experiment: Incidence of disease(mouse type II collagen arthritis) was scored as the percentage of animals within each experimental group that exhibited joint or limb inflammation on day 44 at intraperitoneal of dose 12 mg/kg; type: functional; outline: as §1
L1210 = experiment: Concentration required to inhibit the growth of L1210 cells; type: functional, cell-based; conditions: Mus musculus
Mus musculus [18] = experiment: Incidence of disease(mouse type II collagen arthritis) was scored as the percentage of animals within each experimental group that exhibited joint or limb inflammation on day 23 at intraperitoneal dose of 5 mg/kg; type: functional; outline: as §1
Mus musculus [19] = experiment: Tested for antiinflammatory activity on mouse type II collagen arthritis as Paw swelling* of all animals in each group on day 37 at intraperitoneal dose of 5 mg/kg; type: functional; outline: as §2
Mus musculus [20] = experiment: Tested for antiinflammatory activity on mouse type II collagen arthritis as Paw swelling* of all animals in each group on day 30 at intraperitoneal dose of 2.25 mg/kg; type: functional; outline: as §2
Mus musculus [21] = experiment: Incidence of disease(mouse type II collagen arthritis) was scored as the percentage of animals within each experimental group that exhibited joint or limb inflammation on day 44 at intraperitoneal of dose 1.25 mg/kg; type: functional; outline: as §1
Mus musculus [22] = experiment: Incidence of disease(mouse type II collagen arthritis) was scored as the percentage of animals within each experimental group that exhibited joint or limb inflammation on day 30 at intraperitoneal of dose 1.25 mg/kg; type: functional; outline: as §1
Mus musculus [23] = experiment: Incidence of disease(mouse type II collagen arthritis) was scored as the percentage of animals within each experimental group that exhibited joint or limb inflammation on day 44 at intraperitoneal of dose 5 mg/kg; type: functional; outline: as §1
Mus musculus [24] = experiment: Incidence of disease(mouse type II collagen arthritis) was scored as the percentage of animals within each experimental group that exhibited joint or limb inflammation on day 30 at intraperitoneal of dose 2.5 mg/kg; type: functional; outline: as §1
Mus musculus [25] = experiment: Tested for antiinflammatory activity on mouse type II collagen arthritis as Paw swelling* of all animals in each group on day 37 at intraperitoneal dose of 2.25 mg/kg; type: functional; outline: as §2
Mus musculus [26] = experiment: Tested for antiinflammatory activity on mouse type II collagen arthritis as Paw swelling* of all animals in each group on day 23 at intraperitoneal dose of 1.25 mg/kg; type: functional; outline: as §2
Mus musculus [27] = experiment: Incidence of disease(mouse type II collagen arthritis) was scored as the percentage of animals within each experimental group that exhibited joint or limb inflammation on day 44 at intraperitoneal of dose 2.5 mg/kg; type: functional; outline: as §1
Mus musculus [28] = experiment: Incidence of disease(mouse type II collagen arthritis) was scored as the percentage of animals within each experimental group that exhibited joint or limb inflammation on day 23 at intraperitoneal dose of 2.5 mg/kg; type: functional; outline: as §1
Mus musculus [29] = experiment: Incidence of disease(mouse type II collagen arthritis) was scored as the percentage of animals within each experimental group that exhibited joint or limb inflammation on day 37 at intraperitoneal of dose 1.25 mg/kg; type: functional; outline: as §1
Mus musculus [30] = experiment: Tested for antiinflammatory activity on mouse type II collagen arthritis as Paw swelling* of all animals in each group on day 30 at intraperitoneal dose of 1.25 mg/kg; type: functional; outline: as §2
Mus musculus [31] = experiment: Tested for antiinflammatory activity on mouse type II collagen arthritis as Paw swelling* of all animals in each group on day 23 at intraperitoneal dose of 5 mg/kg; type: functional; outline: as §2
Mus musculus [32] = experiment: Incidence of disease(mouse type II collagen arthritis) was scored as the percentage of animals within each experimental group that exhibited joint or limb inflammation on day 23 at intraperitoneal dose of 1.25 mg/kg; type: functional; outline: as §1
Mus musculus [33] = experiment: Incidence of disease(mouse type II collagen arthritis) was scored as the percentage of animals within each experimental group that exhibited joint or limb inflammation on day 37 at intraperitoneal of dose 2.5 mg/kg; type: functional; outline: as §1
Mus musculus [34] = experiment: Incidence of disease(mouse type II collagen arthritis) was scored as the percentage of animals within each experimental group that exhibited joint or limb inflammation on day 30 at intraperitoneal of dose 5 mg/kg; type: functional; outline: as §1
Mus musculus [35] = experiment: Tested for antiinflammatory activity on mouse type II collagen arthritis as Paw swelling* of all animals in each group on day 44 at intraperitoneal dose of 5 mg/kg; type: functional; outline: as §2
Mus musculus [36] = experiment: Tested for antiinflammatory activity on mouse type II collagen arthritis as Paw swelling* of all animals in each group on day 23 at intraperitoneal dose of 2.25 mg/kg; type: functional; outline: as §2
Mus musculus [37] = experiment: Tested for antiinflammatory activity on mouse type II collagen arthritis as Paw swelling* of all animals in each group onn day 44 at intraperitoneal dose of 2.25 mg/kg; type: functional; outline: as §2
Mus musculus [38] = experiment: Tested for antiinflammatory activity on mouse type II collagen arthritis as Paw swelling* of all animals in each group on day 30 at intraperitoneal dose of 5 mg/kg; type: functional; outline: as §2
Mus musculus [39] = experiment: Incidence of disease(mouse type II collagen arthritis) was scored as the percentage of animals within each experimental group that exhibited joint or limb inflammation on day 37 at intraperitoneal of dose 5 mg/kg; type: functional; outline: as §1

## Nc1nc(N)c2nc(CCc3ccc(C(=O)NC(CCC(=O)O)C(=O)O)s3)cnc2n1 (stereo not given)
Mus musculus [1]
  Animals: 0%
Mus musculus [2]
  Animals: 25%
Mus musculus [3]
  Animals: 50%
Mus musculus [4]
  Paw swelling: 2.14 mm
Mus musculus [5]
  Animals: 0%
Mus musculus [6]
  Paw swelling: 2.16 mm
Mus musculus [7]
  Paw swelling: 2.28 mm
Mus musculus [8]
  Paw swelling: 2.15 mm
Mus musculus [9]
  Animals: 0%
[10]
  pIC50: 8.51
Mus musculus [11]
  Animals: 38%
Mus musculus [12]
  Paw swelling: 2.38 mm
Mus musculus [13]
  Paw swelling: 2.58 mm
Mus musculus [14]
  Paw swelling: 2.26 mm
Mus musculus [15]
  Paw swelling: 2.15 mm
Mus musculus [16]
  Animals: 0%
Mus musculus [17]
  Animals: 50%
L1210
  pIC50: 8.09

## CCC(Cc1cnc2nc(N)nc(N)c2n1)c1ccc(C(=O)NC(CCC(=O)O)C(=O)O)cn1 (stereo not given)
Mus musculus [3]
  Animals: 88%
Mus musculus [18]
  Animals: 12%
Mus musculus [5]
  Animals: 25%
Mus musculus [7]
  Paw swelling: 2.59 mm
Mus musculus [19]
  Paw swelling: 2.56 mm
Mus musculus [8]
  Paw swelling: 2.2 mm
Mus musculus [20]
  Paw swelling: 2.18 mm
Mus musculus [9]
  Animals: 12%
[10]
  pIC50: 7.46
Mus musculus [13]
  Paw swelling: 2.86 mm
Mus musculus [21]
  Animals: 100%
Mus musculus [22]
  Animals: 38%
Mus musculus [23]
  Animals: 88%
Mus musculus [24]
  Animals: 25%
Mus musculus [15]
  Paw swelling: 2.21 mm
Mus musculus [25]
  Paw swelling: 2.75 mm
Mus musculus [26]
  Paw swelling: 2.17 mm
Mus musculus [27]
  Animals: 75%
Mus musculus [28]
  Animals: 0%
Mus musculus [29]
  Animals: 75%
Mus musculus [30]
  Paw swelling: 2.24 mm
Mus musculus [31]
  Paw swelling: 2.15 mm
Mus musculus [32]
  Animals: 12%
Mus musculus [33]
  Animals: 75%
Mus musculus [17]
  Animals: 100%
Mus musculus [34]
  Animals: 63%
Mus musculus [35]
  Paw swelling: 3.09 mm
Mus musculus [36]
  Paw swelling: 2.15 mm
L1210
  pIC50: 6.57
Mus musculus [37]
  Paw swelling: 2.75 mm
Mus musculus [38]
  Paw swelling: 2.32 mm
Mus musculus [39]
  Animals: 75%
